In brackets after ≈: the same amount, converted by molar mass. Activity calls are given as the source filed them. The rule behind the calls is not given here.
Columns and labels:
[1] = biological target: Focal adhesion kinase 1 (Rattus norvegicus) (UniProt O35346); assay: Inhibition of FAK-mediated […] activity in rat A10 cells after 24 hrs by zymographic analysis; format: cell-based
Summary of the method: (§1)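 Culture medium of A10 VSMC treated 24 h was electrophoresed (120 V, 90 min) in 10% SDS-PAGE with 0.1% gelatin. Gels were washed in 2.5% Triton X-100, then incubated overnight (12–15 h) at 37 °C in 40 mM Tris-HCl pH 8.0 with 10 mM CaCl2 and 1% NaN3. Stained with Coomassie blue and destained.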

[2] = biological target: Focal adhesion kinase 1 (Rattus norvegicus) (UniProt O35346); assay: Inhibition of FAK in rat A10 cells assessed as inhibition of serum-induced AKT phosphorylation after 24 hrs by Western blot analysis; format: cell-based
Summary of the method: (§2)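 A10 VSMC in six-well plates incubated 24 h with 10, 15 and 20 μg/mL in DMEM containing 15% FBS, with 15% FBS as control. Lysed in SDS/DTT buffer at 95 °C. Western blot on PVDF used specific antibodies (p-AKT, PI3K, p-FAK, TIMP-1, TIMP-2), β-actin loading control, ECL detection, and densitometry relative to control as 100%.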

A10 [3] = assay: Antiproliferative activity against rat A10 cells after 24 hrs by MTT assay; format: cell-based
Summary of the method: (§3)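 A10 rat aortic VSMC seeded at 1 × 10^4 cells/well in DMEM with 10% FBS for 24 h, washed, then exposed for 24 h to 10% FBS alone or serial dilutions (5–40 μg/mL). MTT added (3 mg/mL stock in PBS) for 2 h at 37 °C, formazan dissolved in DMSO, absorbance read at 570 nm. Three separate experiments.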

[4] = biological target: Focal adhesion kinase 1 (Rattus norvegicus) (UniProt O35346); assay: Inhibition of FAK-mediated FBS-induced cell migration of rat A10 cells at 15 ug/mL after 18 hrs by scratch-wound assay; format: cell-based
Summary of the method: (§4)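 A10 VSMC (3 × 10^4) grown to 80–90% confluence in six-well plates, and the monolayer centre scraped with a micropipet tip. After a PBS wash, cells were exposed to 10, 15 or 20 μg/mL and photographed at 18 h. Cells crossing lines drawn at the original wound edges were counted in six random fields per triplicate treatment. Three experiments.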

A10 [5] = assay: Upregulation of TIMP2 expression in rat A10 cells after 24 hrs by Western blot analysis; format: functional, cell-based; summary of the method: as §2
A10 [6] = assay: Antiproliferative activity against rat A10 cells at 30 to 40 ug/mL after 24 hrs by MTT assay relative to control; format: cell-based; settings: a10, 24 h; summary of the method: as §3
A10 [7] = assay: Induction of apoptosis in rat A10 cells assessed as sub-G1 cells at 10 to 40 ug/mL after 24 hrs by PI-staining based flow cytometric analysis relative to vehicle-treated control; format: cell-based; settings: a10, 24 h
Summary of the method: (§5)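 A10 VSMC treated 24 h with 10–60 μg/mL in 15% FBS, with […] alone as control. Cells harvested with trypsin-EDTA, fixed in 70% ethanol and stained with propidium iodide plus RNase A and Nonidet P-40 for at least 30 min on ice in the dark. Three experiments.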

[8] = biological target: Focal adhesion kinase 1 (Rattus norvegicus) (UniProt O35346); assay: Inhibition of FAK-mediated FBS-induced migration of rat A10 cells at 15 and 20 ug/mL after 18 hrs by transwell assay; format: cell-based
Summary of the method: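 Trans-well chambers with 6.5 mm polycarbonate filters, 8 μm pores. A10 VSMC (4 × 10^5 mL−1) with 0–20 μg/mL in serum-free DMEM were placed in the upper chamber for 18 h at 37 °C. Cells on the lower filter surface were methanol-fixed, Giemsa-stained and counted at 200× in 10 random fields. Three experiments in duplicate.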

[9] = biological target: Focal adhesion kinase 1 (Rattus norvegicus) (UniProt O35346); assay: Inhibition of FAK-mediated MMP2 activity in rat A10 cells after 24 hrs by zymographic analysis; format: cell-based; summary of the method: as §1
[10] = biological target: Focal adhesion kinase 1 (Rattus norvegicus) (UniProt O35346); assay: Inhibition of FAK-mediated FBS-induced cell migration of rat A10 cells at 10 ug/mL after 18 hrs by scratch-wound assay; format: cell-based; summary of the method: as §4
Rattus norvegicus [11] = assay: Antirestenotic activity in Sprague-Dawley rat assessed as reduction in balloon injury-induced neointimal:[…] area ratio in carotid artery at 20 mg/mL, administered topically measured after 2 weeks by hematoxylin and eosin staining method relative to vehicle-treated control; format: functional; set-up: scale not given: the % may be the effect or the level left
Summary of the method: (§6)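 Male Sprague–Dawley rats (350–400 g) underwent carotid balloon injury, 8 per group: untreated injury control or a 10 or 20 mg/mL solution. Sham controls were included. Vessels were embedded, cut into 10 μm sections and stained with H&E. The neointimal:media area ratio was measured by computerized image analysis. Two separate experiments.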

[12] = biological target: Focal adhesion kinase 1 (Rattus norvegicus) (UniProt O35346); assay: Inhibition of FAK-mediated ERK1 phosphorylation in rat A10 cells after 30 mins by Western blot analysis; format: cell-based
Summary of the method: (§7)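 Western blot of A10 VSMC after 30 min exposure to 10, 15 and 20 μg/mL, probed for phosphorylated ERK1/2 alongside total ERK1/2. Serum-stimulated cells served as comparison. ECL detection.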

A10 [13] = assay: Antiproliferative activity against rat A10 cells at 5 to 25 ug/mL after 24 hrs by MTT assay relative to control; format: cell-based; settings: a10, 24 h; summary of the method: as §3
[14] = biological target: Focal adhesion kinase 1 (Rattus norvegicus) (UniProt O35346); assay: Inhibition of FAK-mediated ERK2 phosphorylation in rat A10 cells after 30 mins by Western blot analysis; format: cell-based; summary of the method: as §7
[15] = biological target: Focal adhesion kinase 1 (Rattus norvegicus) (UniProt O35346); assay: Inhibition of FAK-mediated FBS-induced cell migration of rat A10 cells at 20 ug/mL after 18 hrs by scratch-wound assay; format: cell-based; summary of the method: as §4
Rattus norvegicus [16] = assay: Antirestenotic activity in Sprague-Dawley rat assessed as reduction in balloon injury-induced PCNA expression in carotid artery at 10 and 20 mg/mL, administered topically measured after 2 weeks by immunohistochemistry
A10 [17] = assay: Induction of cell cycle arrest in rat A10 cells assessed as S phase cells at 10 to 40 ug/mL after 24 hrs by PI-staining based flow cytometric analysis relative to vehicle-treated control; settings: a10, 24 h; summary of the method: as §5
[18] = biological target: Focal adhesion kinase 1 (Rattus norvegicus) (UniProt O35346); assay: Inhibition of FAK in rat A10 cells assessed as inhibition of serum-induced PI3K expression after 24 hrs by Western blot analysis; format: cell-based; summary of the method: as §2
Rattus norvegicus [19] = assay: Antirestenotic activity in Sprague-Dawley rat assessed as reduction in balloon injury-induced neointimal:[…] area ratio in carotid artery at 10 mg/mL, administered topically measured after 2 weeks by hematoxylin and eosin staining method relative to vehicle-treated control; format: functional; set-up: scale not given: the % may be the effect or the level left; summary of the method: as §6
[20] = biological target: Focal adhesion kinase 1 (Rattus norvegicus) (UniProt O35346); assay: Inhibition of FAK phosphorylation in rat A10 cells after 24 hrs by Western blot analysis; format: cell-based; summary of the method: as §2
A10 [21] = assay: Upregulation of TIMP1 expression in rat A10 cells after 24 hrs by Western blot analysis; format: functional, cell-based; summary of the method: as §2

Chain of Focal adhesion kinase 1 (Rattus norvegicus) (O35346 whole entry): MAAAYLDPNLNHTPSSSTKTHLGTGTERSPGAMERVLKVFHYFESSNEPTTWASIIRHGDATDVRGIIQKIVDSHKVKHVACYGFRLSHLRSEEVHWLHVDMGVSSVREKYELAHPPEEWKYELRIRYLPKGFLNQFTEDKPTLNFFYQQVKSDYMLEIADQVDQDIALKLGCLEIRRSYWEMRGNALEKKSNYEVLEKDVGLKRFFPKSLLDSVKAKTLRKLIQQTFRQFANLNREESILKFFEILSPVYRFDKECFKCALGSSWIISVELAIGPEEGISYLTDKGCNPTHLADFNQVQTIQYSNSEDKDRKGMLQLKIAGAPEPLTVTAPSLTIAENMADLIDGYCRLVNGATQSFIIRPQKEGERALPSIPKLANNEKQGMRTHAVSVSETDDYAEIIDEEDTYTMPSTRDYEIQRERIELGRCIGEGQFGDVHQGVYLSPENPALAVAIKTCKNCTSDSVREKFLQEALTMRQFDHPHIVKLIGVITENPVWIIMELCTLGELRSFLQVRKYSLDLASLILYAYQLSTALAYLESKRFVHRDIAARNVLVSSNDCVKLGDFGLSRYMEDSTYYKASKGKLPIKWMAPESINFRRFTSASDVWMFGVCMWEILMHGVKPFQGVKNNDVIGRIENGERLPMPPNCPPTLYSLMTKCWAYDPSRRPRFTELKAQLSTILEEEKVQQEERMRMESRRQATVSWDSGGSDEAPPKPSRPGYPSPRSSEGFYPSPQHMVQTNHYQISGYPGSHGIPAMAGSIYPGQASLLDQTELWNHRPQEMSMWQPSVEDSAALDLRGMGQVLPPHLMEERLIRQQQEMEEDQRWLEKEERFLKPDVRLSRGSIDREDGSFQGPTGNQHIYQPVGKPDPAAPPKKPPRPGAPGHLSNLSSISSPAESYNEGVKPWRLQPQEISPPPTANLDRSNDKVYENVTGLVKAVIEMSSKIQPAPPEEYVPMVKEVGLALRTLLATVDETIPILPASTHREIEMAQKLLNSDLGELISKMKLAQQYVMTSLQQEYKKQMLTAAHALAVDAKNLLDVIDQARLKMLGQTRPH

CC(=O)/C=C(O)/C=C/c1ccc(O)c(O)c1 [HISPOLON]
inhibition [1]: Dose-dependent effect | inhibition [2]: Dose-dependent effect | IC50 (A10 [3]; Rattus norvegicus, A10, 24 h): 37 µg/mL (≈ 168 µM) | Activity (A10 [3]; rat, a10, 24 h): Dose-dependent effect | inhibition [4]: 6.51% | Activity (A10 [5]): Dose-dependent effect | Activity (A10 [6]): Toxic | Activity (A10 [7]): Non-toxic | inhibition [8]: Active | inhibition [9]: Dose-dependent effect | inhibition [10]: 12% | Activity (Rattus norvegicus [11]): 58% | inhibition [12]: Dose-dependent effect | Activity (A10 [13]): < 10% | inhibition [14]: Dose-dependent effect | inhibition [15]: 43.2% | Activity (Rattus norvegicus [16]): Active | Activity (A10 [17]): Non-toxic | inhibition [18]: Dose-dependent effect | Activity (Rattus norvegicus [19]): 25% | inhibition [20]: Dose-dependent effect | Activity (A10 [21]): Dose-dependent effect
